Compounds with a hit are over-represented: about 2.9% of the library has one in this group of screens.
M1 ag parental: counter-screen for M1 agonists: effect in parental CHO-K1 cells; Fluo-8 calcium fluorescence; scaled to maximal ATP response, vehicle zero; activation, % at 3 µM; 0.48% of 360,000 active; AID 602248, 2012; in the data active = activation above about 15%;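 also: untransfected CHO-K1 host cells lacking M1 receptor as counterscreen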
CHO-K1 Ca antag: M1 antagonist counterscreen hit in parental CHO-K1 cells; ATP-induced calcium, Fluo-8 fluorescence; inhibition, % at 3 µM; 0.6% of 360,000 active; AID 602250;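 active = inhibition above a per-plate cutoff, the plate's mean sample inhibition plus 3 SD, cut at about 24% in these data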
CHO-K1 Ca PAM: nonselective calcium activators in parental CHO-K1 cells, primary screen, counter-screen for M1 PAM project, cell-based, Fluo-8 calcium fluorescence, full deck, 1536-well; 0.02% of 360,000 active; AID 602247, 2012; ATP EC20; 0% at ATP EC20, 100% at ATP max; activation, % at 3 µM;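 active = activation above the run cutoff, the mean activation of all test compounds plus 3 SD, cut at about 40% in these data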;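 also: peak over basal fluorescence ratio in a 140 s read after ATP addition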
OX1R antag-1: OX1R (HCRTR1) antagonists, primary screen, fluorescence, CHO/OX1R cells, Fluo-8 calcium, orexin A; Orexin/Hypocretin receptor type 1 (Homo sapiens), O43613; Fluo-8 calcium fluorescence; inhibition, % at 5 µM; 0.43% of 330,000 active; AID 434989, 2010;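 active = inhibition above its plate's threshold, mean inhibition of all tested compounds on the plate plus 3 SD, cut at about 37% in these data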
Target sequence (O43613 whole entry, looked up): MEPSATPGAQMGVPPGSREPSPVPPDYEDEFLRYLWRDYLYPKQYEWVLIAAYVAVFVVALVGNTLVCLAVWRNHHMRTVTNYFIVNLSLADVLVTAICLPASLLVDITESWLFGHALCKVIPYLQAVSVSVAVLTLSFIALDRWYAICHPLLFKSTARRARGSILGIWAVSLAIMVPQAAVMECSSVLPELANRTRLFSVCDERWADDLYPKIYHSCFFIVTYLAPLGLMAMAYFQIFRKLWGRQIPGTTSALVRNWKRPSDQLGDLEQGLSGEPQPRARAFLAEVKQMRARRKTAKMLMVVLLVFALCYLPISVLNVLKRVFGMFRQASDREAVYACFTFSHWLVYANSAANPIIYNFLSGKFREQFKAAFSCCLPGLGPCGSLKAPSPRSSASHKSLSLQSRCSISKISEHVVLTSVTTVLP
OX1R antag-2: antagonists of human orexin 1 receptor (OX1R); Orexin/Hypocretin receptor type 1 (Homo sapiens), O43613; OX1R-expressing cells, FRET antagonist read-out; inhibition, % at 6.6 µM; 1.8% of 330,000 active; in the data active = inhibition mostly above about 38%, no sharp cut-off; inactive = mostly below about 40%
CHO parental Ca: ATP-evoked calcium signal inhibitors, parental CHO, primary screen, counter-screen for OX1R antagonist project, cell-based, fluorescence, Fluo-8 calcium dye | parental CHO-K1, ATP-induced calcium, Fluo-8 fluorescence | inhibition, % at 5.6 µM | 0.63% of 330,000 active | AID 463079, 2010;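 active = inhibition above that plate's mean sample inhibition plus 3 SD, cut at about 26% in these data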
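Test system: parental CHO cells; detection: calcium-sensitive Fluo-8 fluorescence; evaluation: percent inhibition of calcium signal; also added: ATP as calcium-mobilizing challenge; repeats: one well per compound; control set: ATP-challenged DMSO wells low, unchallenged DMSO wells high; compound: single nominal dose of 5.6 µM per compound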
A number is an active result; – = inactive; · = no result given.

SMILES	M1 ag parental	CHO-K1 Ca antag	CHO-K1 Ca PAM	OX1R antag-1	OX1R antag-2	CHO parental Ca
O=C(Nc1ncccn1)c1ccc([N+](=O)[O-])cc1	–	–	–	–	58.1	–
COc1ccc(C(=O)Nc2cccc3c2CCCC3)c(OC)c1	–	–	–	–	57.4	–
CCSc1nnc(NC(=O)NC(CC)(C(F)(F)F)C(F)(F)F)s1	–	34.5	–	65.9	–	79.1
Cc1cccc(NC(=O)c2ncn3c2C(=O)N(C)CC3)c1	–	–	–	·	·	·
O=C(N/N=C/c1ccc(O)cc1O)C(=O)N/N=C/c1ccc(O)cc1O	–	–	–	–	70	–
CCCCOc1ccc(S(=O)(=O)NC(=O)C2(C)CCN2C(=O)c2cccc(F)c2)cc1 (stereo unspecified)	–	–	–	·	·	·
O=C(NCc1n[nH]c(=S)n1-c1cccc(C(F)(F)F)c1)c1ccc(S(=O)(=O)N2CCCCC2)cc1	–	–	–	–	–	–
CC(=O)c1c(C)[nH]c(C(=O)OCc2ccccc2)c1C	–	–	–	–	–	–
CC1(c2ccc(OC(F)F)cc2)NC(=O)N(CC(=O)Nc2cccc(F)c2)C1=O (stereo unspecified)	32	44	–	67	–	53
CCC(=O)N(c1nnc(SCC(=O)Nc2ccccc2Cl)s1)C1CC1	–	–	–	–	–	–
COc1ccc(Nc2cc(NCCCO)c([N+](=O)[O-])c3nonc23)cc1	–	–	–	–	49.0	–
CC1Cc2ccccc2N1C(=O)CCNS(=O)(=O)c1cccc2nsnc12 (stereo unspecified)	–	–	–	–	60	–
COc1cc(C=CC(=O)c2cc(OC)c(OC)c(OC)c2)cc(OC)c1OC	–	–	–	·	·	·
CCOC(=O)N1CCN(C(=O)c2ccc(Cl)c(S(=O)(=O)N3CCCC3)c2)CC1	–	–	–	–	–	–
CN(c1ccc(F)cc1)S(=O)(=O)c1ccc(Cl)c(C(=O)Nc2ccncc2)c1	–	34	–	–	–	–
NC(=O)c1cc2ccc(O)cc2oc1=NCc1ccccc1	–	–	–	–	–	–
c1ccc(CCNc2ncnc3scc(C4COc5ccccc5O4)c23)cc1 (stereo unspecified)	–	–	–	–	–	51
C#CCOCCOCCOCCNc1nc(N2CCN(C(=O)CCCCCCCCCCNC(=O)[C@@H](CCC(=O)O)n3cc(CCCCCN)nn3)CC2)nc(N2CCN(C(=O)CCCCCCCCCCNC(=O)[C@H](CCCCN)n3cc(C[C@@H](C)CC)nn3)CC2)n1	–	–	–	–	–	–
Cc1ccc(NC(=O)C2C(c3ccccc3)C2(Cl)Cl)c(C)c1 (stereo unspecified)	–	–	–	–	76.8	–
CCOC(=O)c1sc(NC(=O)Nc2ccccc2)cc1C	17	29	–	–	61	–
CN(Cc1ccccc1)C(=O)CN1C(=O)c2ccc([N+](=O)[O-])cc2C1=O	–	–	–	–	69.7	–
O=C(NNC(=O)C1CCCO1)c1ccccc1Cl (stereo unspecified)	–	–	–	–	–	–
Cc1ccccc1C(=O)NN1CC(C(=O)OCc2ccc(Cl)c(Cl)c2)CC1=O (stereo unspecified)	–	–	–	–	–	–
CCc1ccc(S(=O)(=O)NCCOc2cccc3cccnc23)cc1	–	–	–	–	–	–
COc1ccc2cc(S(=O)(=O)NCCCN3CCOCC3)ccc2c1	–	–	–	–	–	–
SMILES	M1 ag parental	CHO-K1 Ca antag	CHO-K1 Ca PAM	OX1R antag-1	OX1R antag-2	CHO parental Ca
Cc1cc2cc(CCNC(=O)C(=O)c3c[nH]c4ccccc34)c(=O)[nH]c2cc1C	–	–	–	–	65.2	–
CCN1C[C@@H]2[C@@H]3C(=O)N(C)C(=O)[C@@H]3[C@](Cc3ccccc3)(C1=O)N2C(=O)c1ccc(F)cc1	–	–	–	·	·	·
COc1cc(/C=C/[N+](=O)[O-])ccc1OC(=O)/C=C/c1ccc(F)cc1	–	–	–	–	–	–
CCOC(=O)C1CCN(C(=O)/C(=C/c2ccccc2)NC(=O)c2ccccc2)CC1	16.0	–	–	–	–	–
COc1ccc(/C=C/C(=O)c2ccc(OC)cc2OC)c(OC)c1	–	–	–	–	51	–
COc1ccccc1NS(=O)(=O)c1cccc(NC(=O)Nc2ccccc2)c1	18	37	–	44	–	–
Cc1ccc(NC(=O)CCOc2ccccc2C)cc1C	–	–	–	–	–	–
CCOC(=O)/C=C/C(=O)Nc1ccc(Oc2ccccc2)cc1	–	28.3	–	–	–	43.6
COc1cc(NC(=S)Nc2ncccc2C)cc(OC)c1OC	–	–	–	–	44.7	–
NC(=O)CNC(=O)[C@@H]1CC2(CC(c3cccc([N+](=O)[O-])c3)=NO2)CN1C(=O)c1ccccc1 (stereo partly specified)	–	–	–	–	–	–
CSc1ccc(/C=C2\C(=N)N3N=C(CC(=O)N4CCCCC4)SC3=NC2=O)cc1	–	–	–	–	–	–
N#Cc1cc2sc3nnc(-c4ccncc4)n3c2cc1C#N	–	–	–	–	–	–
COc1cc(OC)c(OC)cc1/C=N/NC(=O)c1cc(-c2cccn2C)n[nH]1	–	–	–	–	59	–
Cc1[nH]c(=O)[nH]c(=O)c1S(=O)(=O)Nc1ccc(F)cc1F	–	–	–	·	·	·
Cc1ccc(NC(=O)COC(=O)c2ccc(NC(=O)CC#N)cc2)cc1S(=O)(=O)N1CCOCC1	–	–	–	–	–	–
CCN1C(=O)/C(=C/c2ccc(OCc3ccc(C(=O)O)cc3)c(Cl)c2)NC1=S	16	29	–	–	–	–
COc1ccc(C(=O)c2ccccc2CN2C(=O)c3ccccc3C2=O)cc1	–	–	–	·	·	·
Cc1cc(Cl)c(S(=O)(=O)N2CCN(c3ccc(F)cc3)CC2)cc1OCC(=O)NC1CCCCC1	–	–	–	52	–	58
COc1ccc(CCN2CC(C(=O)N(C)C3CCOCC3)CCC2=O)cc1 (stereo unspecified)	–	–	–	–	–	–
Cc1ccc(C)c(S(=O)(=O)N2CCN(c3nc(-c4cccnc4)nc4ccccc34)CC2)c1	–	–	–	–	47	–
COc1ccc(S(=O)(=O)N(C)CC(=O)NCc2ccccn2)cc1	–	–	–	–	–	–
Cc1ccc(OCCn2c(=O)sc3ccccc32)cc1	–	–	–	–	–	–
CCOc1ccc(-c2nc(CSCC(=O)N3CCN(c4cccc(OC)c4)CC3)c(C)o2)cc1	–	–	–	44	54	75
CNc1ccccc1C(C)(C)c1cc(-c2cc(C)cc(C)c2)no1	–	–	–	–	–	–

Compound activity from PubChem.
